Experimental data as given in ChEMBL document CHEMBL3792364, “Identification and biological activity of 6-alkyl-substituted 3-methyl-pyridine-2-carbonyl amino dimethyl-benzoic acid EP4 antagonists” (Bioorg Med Chem Lett, 2016).
Values after ≈ are worked out from the molar mass of the structure shown. Active and inactive are the calls of the source. No cut-off for these calls is given here.

What was measured:
[1] = target: T1, Prostaglandin E2 receptor EP4 subtype (Homo sapiens, UniProt P35408); assay: Antagonist activity against EP4 in human whole blood assessed as reversal of PGE2-mediated suppression of LPS-induced TNF-alpha production preincubated for 30 mins followed by LPS stimulation measured after 20 to 24 hrs by enzyme immunoassay; format: tissue-based
T1 sequence (P35408 whole entry): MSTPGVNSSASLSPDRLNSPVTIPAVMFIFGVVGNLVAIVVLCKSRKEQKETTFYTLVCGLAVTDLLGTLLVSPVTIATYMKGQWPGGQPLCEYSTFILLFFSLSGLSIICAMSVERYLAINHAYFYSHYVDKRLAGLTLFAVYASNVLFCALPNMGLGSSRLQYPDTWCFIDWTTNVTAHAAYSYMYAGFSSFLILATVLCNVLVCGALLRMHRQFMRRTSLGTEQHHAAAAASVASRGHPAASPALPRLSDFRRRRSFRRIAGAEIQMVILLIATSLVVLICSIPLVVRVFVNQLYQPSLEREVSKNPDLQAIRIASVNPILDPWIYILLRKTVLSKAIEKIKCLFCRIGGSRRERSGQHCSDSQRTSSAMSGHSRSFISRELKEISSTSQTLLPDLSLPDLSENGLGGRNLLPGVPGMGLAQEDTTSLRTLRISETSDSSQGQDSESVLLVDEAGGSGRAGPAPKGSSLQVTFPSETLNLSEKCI
Summary of the method: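 Pooled blood from donors free of NSAIDs or celecoxib for 48 h and of glucocorticoids for 2 weeks. Blood pretreated 30 min at 37 °C, 5% CO2 with compound in DMSO (7-point curve, triplicate). LPS […] ± 10 nM PGE2 (final) added, then incubated 20–24 h. Plasma TNFα read at A450-A650. IC50 from sigmoidal nonlinear fit; geometric mean of independent runs.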

[2] = Aqueous solubility of compound at pH 6 at 2 mM after 20 hrs by HPLC; format: physicochemical; conditions: aqueous medium
Summary of the method: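 Samples in DMSO dried 12 h, then redissolved at pH 6 at a 2 mM target concentration. Stirred 20 h, filtered through 0.7 µm GF filter. Filtrate concentration measured by HPLC against a DMSO standard curve.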

[3] = target: T1, Prostaglandin E2 receptor EP4 subtype; assay: Antagonist activity against human EP4 expressed in HEK293 cells assessed as inhibition of PGE2-stimulated production of cAMP incubated for 20 mins by HTRF assay; format: functional, cell-based
Rattus norvegicus [4] = assay: Antiinflammatory activity in rat adjuvant induced arthritis model assessed as suppression of Mycobacterium tuberculosis H37 RA induced paw swelling at 10 mg/kg measured from day 11 to 15 relative to vehicle control; format: functional, organism-based
Summary of the method: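 Rat adjuvant-induced arthritis: paw widths measured, then 0.25 mg adjuvant (Mycobacterium tuberculosis H37 RA) in 100 µl mineral oil given intradermally at tail base (day 0). On day 11, width of both paws was re-measured as percent change from day 0, and rats were randomized on this and body weight before dosing. Rats were euthanized day 15 without further dosing and paw width measured.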

Rattus norvegicus [5] = assay: Antiinflammatory activity in rat MIA model assessed as inhibition of differential weight bearing at 5 mg/kg, po measured 30 mins post dose by incapacitance test; format: functional, organism-based
Summary of the method: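 MIA 0.3 mg in 50 µL saline injected into right knee and saline into left knee of rats on day 0. Day 12: randomized, single oral dose in 10% acacia in water plus 0.05% antifoam at 0.3–10 mg/kg, with diclofenac 5 mg/kg. Hind-limb weight distribution measured by incapacitance tester 30 min post dose. n = 5/group, Dunnett's test versus vehicle.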

SMILES | IC50 [1] | solubility at 20 h, 2000 µM [2] | IC50 [3] | Activity (Rattus norvegicus [4]) | Activity (Rattus norvegicus [5])
Cc1ccc(N2CCC(C)(O)CC2)nc1C(=O)Nc1c(C)cc(C(=O)O)cc1C | 3600 nM | 817 µg/mL (≈ 2060 µM) | 39.8 nM | – | –
Cc1ccc(N2CCC(CO)C2)nc1C(=O)Nc1c(C)cc(C(=O)O)cc1C (centres undefined) | – | – | 84 nM | – | –
COC1CCN(c2ccc(C)c(C(=O)Nc3c(C)cc(C(=O)O)cc3C)n2)CC1 | – | – | 96.7 nM | – | –
O=C(O)Cc1ccccc1Nc1c(Cl)cccc1Cl | – | – | – | Active | Active
Cc1ccc(N2CCCC(CO)C2)nc1C(=O)Nc1c(C)ccc(C(=O)O)c1C (centres undefined) | 2890 nM | – | 14.2 nM | – | –
